From PubChem BioAssay
HSF1 activator: HSF-1 activators, primary screen, NIH3T3-HGL cells, MG132 stress, luminescence, single point; hit rate 1.7% among 300,000; activation, % at 9 µM; NIH3T3-HGL HSF-1 luciferase reporter, 8 h; 100% = twice DMSO control signal; AID 504408, 2011;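 active = mean replicate activation of at least 50% with a set share of replicates each reaching 50%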;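 note: 0% = median of the neutral control wells and 100% = twice that signal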
Hsp70 act: Hsp70 transcriptional activators, primary screen, cell-based, HeLa, Hsp70 promoter luciferase, luminescence, 10 µM | HeLa Hsp70 promoter luciferase reporter; scaled: vehicle 0, proteasome-inhibitor control 100% | activation, % at 10 µM | hit rate 0.04% among 200,000;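 active = activation above the mean across all tested compounds plus 3 SD, cutoff set per campaign, cut at about 5.5% in these data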;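 note: 100% = MG132 at 30 µM as the positive control and 0% = DMSO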
HSF1 inh: HSF1 inhibitors in luciferase reporter cells, primary screen, cell-based, NIH3T3, luminescence. NIH3T3-HGL HSE-luciferase, MG132-induced, luminescence 8 h; hits give low values. hit rate 0.77% among 300,000. activity change, negative = inhibition, % at 7.5 µM (by protocol);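 active = more than half of replicate wells show activity change below -50%, luminescence cut by over half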;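 note: luciferase reports HSF-1 transcriptional activity via heat shock element; 0% = median of DMSO wells and -100% = zero luminescence signal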
HSV augment: enhancers of HSV replication in host cells, fold increase, host cell viability | HSV replication augmentation in cells | maximum fold increase | hit rate 0.005% among 220,000 | AID 1956, 2009; in the data active = maximum fold increase above about 1.5; tested in PC3 cells
Rad51 HR inh: human RAD51 strand exchange inhibitors, primary screen, biochemical, fluorescence | DNA repair protein RAD51 homolog 1 (Homo sapiens), Q06609 | hRad51 DNA strand exchange, fluorescence dequenching | inhibition, % at 10 µM | hit rate 0.085% among 200,000 | AID 1385, 2008;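 active = inhibition above 40% at the single screening dose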;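 note: 0% = DMSO control wells and 100% = blanks with heterologous ssDNA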
Target sequence (Q06609 whole entry, looked up): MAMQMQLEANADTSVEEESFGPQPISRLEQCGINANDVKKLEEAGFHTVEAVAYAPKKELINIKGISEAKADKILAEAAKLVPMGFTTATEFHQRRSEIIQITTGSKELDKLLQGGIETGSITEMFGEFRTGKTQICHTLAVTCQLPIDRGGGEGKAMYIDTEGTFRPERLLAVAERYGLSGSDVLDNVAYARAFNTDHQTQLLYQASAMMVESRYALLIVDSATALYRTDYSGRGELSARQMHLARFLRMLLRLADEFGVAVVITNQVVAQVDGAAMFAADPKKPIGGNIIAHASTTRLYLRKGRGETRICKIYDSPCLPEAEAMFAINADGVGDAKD
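Material: Human Rad51 nucleoprotein filaments preassembled on unlabelled ssDNA | Also added: Labelled 47-mer dsDNA for strand exchange | Dosing: Single dose, 10 µM final compound | Schedule: 30-min compound preincubation and 15-min exchange, both room temperature | Technique: Fluorescence dequenching at 485/520 nm | Measure: Percent inhibition relative to plate controls and blanks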
MDM2 E3 inh: MDM2-luciferase reporter signal enhancers, primary screen, MDM2 E3 ligase inhibitor project, cell-based, luminescence, 1536-well; AID 1230, 2008; signal enhancement, % at 5 µM; hit rate 0.11% among 210,000; E3 ubiquitin-protein ligase Mdm2 (Homo sapiens), Q00987; cell-based MDM2 ubiquitination luciferase reporter, 2 h; 0 = plate control, 100 = twice control, blank-subtracted;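 active = signal enhancement of 30% or more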;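 note: luminescence tracks abundance of the self-degrading MDM2-luciferase fusion protein; higher signal means inhibition of MDM2 E3 ligase activity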
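system = mammalian cells stably expressing self-ubiquitinating, self-degrading MDM2 E3–luciferase fusion | quantity = 2000 cells per well seeded | incubation = 4 h cell settling then 2 h compound exposure, 37 °C | signal = SteadyLite luminescence, 15 min reagent step | benchmarks = plate control and blank wells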
* = called active by the depositor; i = inactive; ? = inconclusive; nt = not tested or not shown. A selection: hits, their analogues and other compounds. The true share with any hit is near 2.6%.

SMILES | HSF1 activator | Hsp70 act | HSF1 inh | HSV augment | Rad51 HR inh | MDM2 E3 inh
Oc1ccc(/C=N/NC(=S)Nc2cccnc2)cc1O | -7.6 | 0.2 | -1.6 | i | 9.3 | -14.6
CCc1ccc(-c2cc3c(=O)n(CC(=O)NCCCN4CCN(C)CC4)ncn3n2)cc1 | -10.6 | nt | -23.8 | nt | nt | nt
CCOC(=O)CSc1nnc(-c2ccccc2)c(-c2ccccc2)n1 | -86.1 | nt | -82.4* | nt | nt | nt
O=C(Nc1ccc(Cl)cc1)/C(=C/c1cccc(O)c1)c1nc2ccccc2s1 | -74.4 | -0.2 | -76.0* | i | -12.3 | 0.3
Cc1ccc(S(=O)(=O)NN2C(=O)c3ccccc3NC2c2ccccc2)cc1 (configuration not stated) | -4.1 | -0.4 | 0.9 | i | 4.8 | 8.3
O=C(CSC1=N/C(=C/c2ccco2)C(=O)N1c1ccc(OC(F)F)cc1)NC1CCS(=O)(=O)C1 (configuration not stated) | 63.7* | -0.3 | 26.0 | i | -12.4 | 13.3
Oc1ccc(-c2nc3cnccn3c2Nc2ccc3c(c2)OCCO3)cc1 | 63.8* | 0.9 | 53.0 | nt | nt | -10.3
CCCC(CCC(=O)Nc1nccs1)C(=O)O (configuration not stated) | 52.7* | -0.3 | 6.8 | i | 4.1 | -6.0
COc1ccc(C(=O)NC(=S)N(C)Cc2ccccc2)cc1Br | 53.6* | -0.2 | 21.3 | i | 1.9 | -5.8
Cn1c2c(c(=O)c3ccccc31)CCC(C)(C)O2 | 5.6 | -0.1 | -3.0 | i | 9.9 | -10.9
N#CCc1nc2ccccc2c(=O)[nH]1 | 65.4* | nt | 37.5 | i | nt | -7.8
CCOC(=O)N1CCN(C(=O)C2CCN(Cc3cccc(OCc4ccccc4)c3)CC2)CC1 | -3.5 | -0.2 | -9.5 | i | 6.4 | -5.4
COc1cccc(OC)c1C(=O)Nc1cccc(-n2cnnn2)c1 | 25.9 | nt | 13.2 | nt | nt | nt
Cc1cc(C(=O)NCCC2=CCCCC2)c(C)o1 | 60.1* | 0.2 | 32.7 | i | -2.8 | -47.4
Cc1ccc(OCC(=O)Nc2ccon2)c([N+](=O)[O-])c1 | 28.7 | nt | 17.6 | nt | nt | nt
C/C(Cl)=C/Cc1c(C)[nH]c2c(ccc3ccccc32)c1=O | 12.5 | nt | 0.5 | nt | nt | nt
O=C1C=C(c2ccccc2)C(=O)N1Nc1ccccc1 | 41.1 | -0.4 | 36.6 | i | -6.8 | 3.1
CC(OC(=O)COc1ccc(Nc2ccccc2)cc1)C(=O)N(C)c1ccccc1 (configuration not stated) | 14.3 | nt | 0.2 | nt | nt | nt
CCc1cccc(OCC(=O)Nc2ccc(S(=O)(=O)Nc3onc(C)c3C)cc2)c1 | -82.4 | 0.0 | -78.7* | nt | nt | -8.6
CCOC(=O)C1(C(=O)O)NC(=O)CC1c1ccccc1 (configuration not stated) | 4.1 | -0.3 | -6.5 | i | 3.9 | -13.3
Cc1cc(=O)oc2c(C)c(OC(C)C(=O)NCC(O)c3ccccc3)ccc12 (configuration not stated) | 51.3* | nt | 15.2 | nt | nt | nt
Fc1ccccc1-c1nc2nc3ccccc3nc2n1CC1CCCO1 (configuration not stated) | 62.6* | nt | 20.9 | i | nt | -5.1
OCCCNc1c2ccccc2nc2ccccc12 | 15.5 | nt | 11.9 | nt | nt | nt
NC(=O)c1ccccc1NC(=O)c1ccoc1 | 7.5 | nt | -8.5 | nt | nt | nt
O=C(c1cc(-c2ccc(F)cc2)on1)N1CCCCCC1 | 6.5 | nt | 5.3 | nt | nt | nt
SMILES | HSF1 activator | Hsp70 act | HSF1 inh | HSV augment | Rad51 HR inh | MDM2 E3 inh
Cc1cc(C)cc(NS(=O)(=O)c2ccc(NC(=S)Nc3ccccc3)cc2)c1 | 13.0 | -0.5 | 9.8 | i | 5.8 | 6.4
O=C(N/N=C/c1c(Cl)cccc1Cl)c1cccc(F)c1 | 31.0 | -0.1 | 18.3 | i | 0.7 | -10.5
COc1ccc(-c2csc(Nc3cccc(C)n3)n2)cc1 | 37.1 | nt | 19.6 | nt | nt | nt
CCOc1ccc(S(=O)(=O)c2cn(C)c3cc(OC)c(OC)cc3c2=O)cc1 | 3.5 | nt | 3.6 | nt | nt | nt
COc1ccc(NC(=O)C#Cc2ccccc2)cc1 | 54.2* | nt | 41.0 | nt | nt | nt
Cc1ccc(NC2=NC3(CCCC3)N=C(N)N2)c(C)c1 | 82.6* | 0.5 | 66.1 | i | -6.5 | -1.2
COc1ccc(NC(=S)N/N=C/c2ccc(F)cc2)cc1OC | 54.7* | 0.3 | 48.0 | i | 2.8 | -9.3
Cc1cc(=O)oc2c(C)c(OC(C)C(=O)NCCCN3CCOCC3)ccc12 (configuration not stated) | -75.7 | nt | -68.8* | nt | nt | nt
COCCNC(=S)N/N=C(\C)c1cccc(OC)c1 | 4.5 | -0.2 | -0.8 | i | -2.2 | -13.6
CCOc1ccc2nc(SCc3ccccc3C#N)sc2c1 | 114.8* | 0.5 | 68.4 | i | -4.8 | -23.8
COc1ccccc1Oc1ccc2c(c1)C(=O)N(c1ccc(Br)c3cccnc13)C2=O | -81.2 | 0.0 | -74.6* | i | -0.4 | -24.0
Cc1cc(/C=C2/NC(=O)N(Cc3ccccc3F)C2=O)c(C)n1C | 14.4 | -0.1 | 7.7 | i | 3.0 | 3.6
O=C(COc1ccc([N+](=O)[O-])cc1Cl)NCC1CCCO1 (configuration not stated) | -15.8 | 0.1 | -8.4 | i | nt | -2.0
CSc1ccc(CNC(=O)C(C)n2nc(C)c3c(C)n(-c4ccccc4)nc3c2=O)cc1 (configuration not stated) | -1.4 | nt | -2.3 | nt | nt | nt
CN(C)c1ccc(NS(=O)(=O)c2cc(Cl)ccc2Cl)cc1 | -61.0 | -0.3 | -56.1* | i | 7.9 | -6.5
Cc1nc(NC(=O)c2ccccc2)sc1C | 57.7* | nt | 31.5 | nt | nt | nt
COc1cc(-c2nc3cnccn3c2Nc2ccc(C)cc2)ccc1O | -9.3 | 0.0 | -10.5 | i | -7.3 | -2.3
CCN(Cc1ccccc1)C(=O)C1CCN(C/C(C)=C/c2ccccc2)CC1 | 88.2* | -0.1 | 37.7 | nt | nt | -10.2
CCN(CC(=O)Nc1c(F)cccc1F)C(=O)Cc1n[nH]c(=O)c2ccccc12 | -78.0 | nt | -71.5* | nt | nt | nt
O=C(N/N=C/C=C/c1ccccc1)c1cccs1 | ? | 0.2 | 17.2 | i | nt | -11.5
O=C(CSc1nnc(-c2ccccc2)c(-c2ccccc2)n1)N1CCc2ccccc21 | 129.8* | -0.3 | 78.3 | i | 1.8 | 5.6
